From ChEMBL document CHEMBL1154414, “In vitro and in vivo activities of T-705 against arenavirus and bunyavirus infections” (Antimicrob Agents Chemother, 2007)
Activity calls are given as the source filed them. The calls are words filed in the database; no cut-off is given here.

How the values were obtained:
[1] = system: Punta Toro virus; assay: Antiviral activity against Punta Toro virus Adames infected Syrian golden hamster assessed as mean day of death at 30 mg/kg, po twice daily for 6 days administered 4 hrs before viral challenge; type: functional
In short: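 Hamsters (groups of 15, placebo 25-30) were challenged subcutaneously with 50 PFU and dosed twice daily by oral gavage in 0.4% CMC vehicle.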

[2] = system: Punta Toro virus; assay: Antiviral activity against 5000 PFU Punta Toro virus Adames infected C57BL/6 mouse assessed as mean serum ALT levels at 10 mg/kg, po twice daily administered 24 hrs post viral challenge measured on day 3 of viral infection; type: functional
In short: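 C57BL/6 mice received subcutaneous PTV, then oral gavage twice daily for 5–7 days. T-705 was given in 0.4% CMC and ribavirin in saline. Five mice per group (10 placebo) were killed on day 3 or 4, and serum was collected. ALT activity was measured by kinetic assay. Three sham-infected mice set baselines.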

[3] = system: Punta Toro virus; assay: Antiviral activity against 50 PFU Punta Toro virus Adames infected C57BL/6 mouse assessed as survival at 30 mg/kg, po twice daily for 5 days administered 24 hrs post viral challenge; type: functional, organism-based; parameters: dose 30 mg/kg
In short: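 Groups of 15 mice (25–30 placebo) were inoculated subcutaneously with PTV. Drug in 0.4% carboxymethylcellulose was given by oral gavage twice daily.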

[4] = system: Punta Toro virus; assay: Antiviral activity against 50 PFU Punta Toro virus Adames infected C57BL/6 mouse assessed as mean viral titer per 0.1 g of liver at 30 mg/kg, po twice daily administered 24 hrs post viral challenge measured on day 3 of viral infection; type: functional
In short: (§1)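 Mice were infected subcutaneously with PTV and dosed by oral gavage twice daily with drug in 0.4% CMC. Five per group (10 placebo) were sacrificed on day 3 or 4. Serially diluted liver homogenate or serum went into triplicate LLC-MK2 wells, and CPE 50% endpoints were read at 6–8 days. The range was 2.8–9.5 log10 CCID50/0.1 g or 0.1 ml, with undetectable samples set to 2.8 and saturated samples to 9.5.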

[5] = system: Punta Toro virus; assay: Antiviral activity against 50 PFU Punta Toro virus Adames infected C57BL/6 mouse assessed as mean viral titer per 0.1 mL of serum at 30 mg/kg, po twice daily administered 24 hrs post viral challenge measured on day 3 of viral infection; type: functional; in short: as §1
[6] = system: Punta Toro virus; assay: Antiviral activity against 50 PFU Punta Toro virus Adames infected C57BL/6 mouse assessed as animals with detectable virus level in serum at 30 mg/kg, po twice daily administered 24 hrs post viral challenge measured on day 3 of viral infection; type: functional
In short: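 T-705 was suspended in 0.4% carboxymethylcellulose and given by oral gavage twice daily. Mice were infected subcutaneously with PTV. Five mice per group (10 placebo) were sacrificed on day 3 or 4. Liver homogenate or serum was serially diluted onto triplicate LLC-MK2 monolayers, and CPE was read at 6–8 days. The detection limit was 2.8 log10 CCID50 per 0.1 g liver or 0.1 ml serum.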

[7] = system: Punta Toro virus; assay: Antiviral activity against 50 PFU Punta Toro virus Adames infected C57BL/6 mouse assessed as mean serum ALT levels at 30 mg/kg, po twice daily administered 24 hrs post viral challenge measured on day 3 of viral infection; type: functional
In short: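 Subcutaneous PTV infection was followed by oral gavage twice daily with drug suspended in 0.4% CMC. Serum was collected from 5 sacrificed mice per group (10 placebo) on day 3 or 4. ALT activity was measured by kinetic assay, and sham-infected mice set the baselines.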

[8] = system: Pichinde virus; assay: Antiviral activity against Pichinde virus An 4763 infected Syrian golden hamster assessed as animals with detectable virus level in serum at 20 mg/kg, po twice daily for 7 days administered 24 hrs post viral-challenge measured on day 7 of viral infection; type: functional
In short: (§2)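 Hamsters (groups of 15, placebo 25-30) were dosed orally by gavage twice daily (drug suspended in 0.4% CMC) after bilateral intraperitoneal challenge with 65 PFU. Five per group were killed on day 7. Liver homogenate or serum was serially diluted onto triplicate B-SC-1 wells, CPE was read at 6-8 days, and the 50% endpoint was taken. Range was 2.8-9.5 log10 CCID50/0.1 g or 0.1 ml, with undetectable assigned <2.8.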

[9] = system: Pichinde virus; assay: Antiviral activity against Pichinde virus An 4763 infected Syrian golden hamster assessed as mean serum ALT levels at 50 mg/kg, po twice daily for 7 days administered 24 hrs post viral-challenge measured on day 7 of viral infection; type: functional
In short: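 Hamsters were challenged intraperitoneally (bilateral, 65 PFU) and given twice-daily oral gavage doses (0.4% CMC vehicle). Five per group were sacrificed on day 7 and serum was collected. Serum ALT activity was measured by kinetic assay. Three sham-infected animals set the baselines.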

[10] = system: Pichinde virus; assay: Antiviral activity against Pichinde virus An 4763 infected Syrian golden hamster assessed as mean day of death at 50 mg/kg, po twice daily for 7 days administered 72 hrs post viral-challenge measured on day 7 of viral infection; type: functional
In short: (§3)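 Groups of 15 hamsters (placebo 25-30) were challenged intraperitoneally (bilateral, 65 PFU) and dosed twice daily by oral gavage in 0.4% CMC for 5 to 7 days.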

[11] = system: Pichinde virus; assay: Antiviral activity against Pichinde virus An 4763 infected Syrian golden hamster assessed as mean day of death at 20 mg/kg, po twice daily for 7 days administered 72 hrs post viral-challenge measured on day 7 of viral infection; type: functional; in short: as §3
[12] = system: Pichinde virus; assay: Antiviral activity against Pichinde virus An 4763 infected Syrian golden hamster assessed as mean viral titer per 0.1 g of liver at 50 mg/kg, po twice daily for 7 days administered 72 hrs post viral-challenge measured on day 7 of viral infection; type: functional; in short: as §2
[13] = system: Pichinde virus; assay: Antiviral activity against Pichinde virus An 4763 infected Syrian golden hamster assessed as animals with detectable virus level in liver at 50 mg/kg, po twice daily for 7 days administered 72 hrs post viral-challenge measured on day 7 of viral infection; type: functional; in short: as §2
[14] = system: Punta Toro virus; assay: Antiviral activity against 500 PFU Punta Toro virus Adames infected C57BL/6 mouse assessed as mean viral titer per 0.1 g of liver at 30 mg/kg, po twice daily administered 24 hrs post viral challenge measured on day 3 of viral infection; type: functional
In short: (§4)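 Mice were infected subcutaneously with PTV and dosed by oral gavage twice daily; 5 per group (10 placebo) were killed on day 3 or 4. Liver homogenate or serum was serially diluted onto triplicate LLC-MK2 monolayers, and CPE was read 6–8 days later. 50% endpoints gave log10 CCID50 per 0.1 g liver or 0.1 ml serum. Detection range was 2.8–9.5; undetectable samples were assigned <2.8.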

[15] = system: Punta Toro virus; assay: Antiviral activity against 500 PFU Punta Toro virus Adames infected C57BL/6 mouse assessed as mean viral titer per 0.1 g of liver at 10 mg/kg, po twice daily administered 24 hrs post viral challenge measured on day 3 of viral infection; type: functional; in short: as §4
[16] = system: Punta Toro virus; assay: Antiviral activity against Punta Toro virus Adames infected Syrian golden hamster assessed as animals with detectable virus level in serum at 30 mg/kg, […] measured on day 4 of viral infection; type: functional; conditions: route oral
[17] = system: Punta Toro virus; assay: Antiviral activity against Punta Toro virus Adames infected Syrian golden hamster assessed as inhibition of liver damage at 30 mg/kg, po twice daily administered 4 hrs before viral challenge measured on day 4 of viral infection; type: functional, organism-based; parameters: dose 30 mg/kg
In short: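 Hamsters were challenged subcutaneously with 50 PFU and dosed twice daily by oral gavage in 0.4% CMC. Five per group were sacrificed on day 3 or 4. Livers were scored 0-4 for icterus, and serum ALT was measured by kinetic assay against three sham-infected baseline animals.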

[18] = system: Pichinde virus; assay: Antiviral activity against Pichinde virus An 4763 infected Syrian golden hamster assessed as mean viral titer per 0.1 mL of serum at 20 mg/kg, po twice daily for 7 days administered 24 hrs post viral-challenge; type: functional; in short: as §2

SMILES	Activity [1] [days]	Activity [2] [IU/L]	Activity [3]	log10CCID50 [4]	log10CCID50 [5]	Activity [6] [%]	Activity [7] [IU/L]	Activity [8] [%]	Activity [9] [IU/L]	Activity [10] [days]	Activity [11] [days]	log10CCID50 [12]	Activity [13] [%]	log10CCID50 [14]	log10CCID50 [15]	Activity [16] [%]	Activity [17]	log10CCID50 [18]
NC(=O)c1nc(F)cnc1O [FAVIPIRAVIR]	6	2274	Active	<2.8	<4.4	80	199	100	61	14.8	8.1	6.8	100	<3.2	<2.8	40	Active	>9
NC(=O)c1ncn([C@@H]2O[C@H](CO)[C@@H](O)[C@H]2O)n1 [RIBAVIRIN]	13.3	1515	Active	<2.8	6.1	100	131	80	26	18.5	18.3	6.5	100	<3.1	<2.9	0	Active	<5.1
